Consider two compounds from ChEMBL document CHEMBL5126619, “An Unexpected Deuterium-Induced Metabolic Switch in Doxophylline” (ACS Med Chem Lett, 2022).

Data set [1] has as its system Mus musculus. The experiment in a line: Antifibrotic activity against Pseudomonas aeruginosa-induced pulmonary fibrosis C57BL/6 mouse model assessed as effect on nitrotyrosine expression at 80 mg/kg, os qd […] and measured after 7 days by immunohistochemistry analysis. The class given is functional, organism-based. The settings on record: time 7.0 day, tested as the 2H-labelled form. The gist of the method: (§1)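 Mucoid P. aeruginosa NH57388A in agar beads, ~1×10^6 CFU per mouse, given trans-tracheally under isoflurane. Compound 80 mg/kg orally daily from 1 h post-instillation for 7 days, n=10. Lung sections 8 µm from formaldehyde-fixed paraffin blocks. Anti-nitrotyrosine or anti-PAR 1:500 overnight, avidin-biotin peroxidase detection. Densitometry of positive pixels; mean ± S.E.M.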

Data set [2] deals with Mus musculus. The experiment in a line: Antifibrotic activity against Pseudomonas aeruginosa-induced pulmonary fibrosis C57BL/6 mouse model assessed as effect on collagen deposition at 80 mg/kg, os qd pretreated with compound for 1 hr followed by Pseudomonas aeruginosa instillation and measured after 7 days by Masson trichrome staining based analysis. The class given is functional, organism-based. The following applies: time 7.0 day, tested as the 2H-labelled form.

Data set [3] deals with Mus musculus. The experiment in a line: Antifibrotic activity against Pseudomonas aeruginosa-induced pulmonary fibrosis C57BL/6 mouse model assessed as reduction in inflammatory interstitial infiltrate at 80 mg/kg, os qd pretreated with compound for 1 hr followed by Pseudomonas aeruginosa instillation and measured after 7 days by H and E staining based histological analysis. The settings on record: time 7.0 day. Type of data set: functional, organism-based. The procedure, abridged: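 Pseudomonas bead lung model, day 7, with oral 80 mg/kg daily treatment. Biopsies fixed in 10% formaldehyde in PBS at room temperature and stained with H&E. Five random fields per sample at ×100 scored for severity by a blinded observer.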

For data set [4], the system named is Mus musculus. The experiment in a line: Antifibrotic activity against Pseudomonas aeruginosa-induced pulmonary fibrosis C57BL/6 mouse model assessed as decrease in lung inflammation at 80 mg/kg, os qd pretreated with compound for 1 hr followed by Pseudomonas aeruginosa instillation and measured after 7 days by immunohistochemistry analysis. Type of data set: functional, organism-based. The settings on record: time 7.0 day.

Data set [5] concerns Mus musculus. The experiment in a line: Antifibrotic activity against BLM-induced lung injury C57BL/6 mouse model assessed as decrease in inflammatory interstitial infiltrate at 80 mg/kg, po qd pretreated with compound for 1 hr followed by BLM treatment and measured on day 21 by H and E staining based histological analysis. The following applies: time 21.0 day. The class given is functional, organism-based. The procedure, abridged:
(§2)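 BLM model: pharyngeal aspiration 0.02U/50µl; oral daily dosing in saline from 1 h pre-BLM; day 21 sacrifice. Lungs fixed 48 h in 10% buffered formalin at room temperature, paraffin-embedded, 4 µm sections. Stains: H&E for infiltrate, Masson's trichrome or Picrosirius Red for stromal fibres.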

In data set [6] the test system is Mus musculus. The experiment in a line: Antifibrotic activity against BLM-induced lung injury C57BL/6 mouse model assessed as reduction in accumulation of immune cells bronchoalveolar lavage at 80 mg/kg, po qd pretreated with compound for 1 hr followed by BLM treatment and measured on day 21 by trypan blue staining based hemocytometer analysis. Type of data set: functional, organism-based. The gist of the method: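 BLM model with aspiration, oral daily dosing in saline from 1 h pre-challenge, and day-21 endpoint. Lavage via tracheal cannula with 1 mL aliquots of ice-cold Ca/Mg-free phosphate medium, pH 7.4. Cells pelleted at 500×g, 5 min, 4 °C, then washed and resuspended. Counted by trypan blue exclusion on a hemocytometer.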

Data set [7] concerns Mus musculus. The experiment in a line: Antifibrotic activity against Pseudomonas aeruginosa-induced pulmonary fibrosis C57BL/6 mouse model assessed as reduction in accumulation of immune cells bronchoalveolar lavage at 80 mg/kg, os qd pretreated with compound for 1 hr followed by Pseudomonas aeruginosa instillation and measured after 7 days by trypan blue staining based hemocytometer analysis. The class given is functional, organism-based. The following applies: time 7.0 day. The gist of the method: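 Day 7 after trans-tracheal Pseudomonas bead instillation, with oral 80 mg/kg daily dosing. Trachea cannulated, lungs washed once with 0.5 mL Dulbecco's PBS. Fluid spun, then total pelleted cells counted with trypan blue on a hemocytometer.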

Data set [8] relates to Mus musculus. As to the kind of experiment: Antifibrotic activity against Pseudomonas aeruginosa-induced pulmonary fibrosis C57BL/6 mouse model assessed as reduction in MPO level at 80 mg/kg, os qd […] and measured after 7 days by spectrophotometric analysis. The class given is functional, organism-based. The settings on record: time 7.0 day, tested as the 2H-labelled form. The procedure, abridged: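 Pseudomonas bead model, 80 mg/kg oral daily for 7 days from 1 h post-instillation. Lungs homogenized in 0.5% HTAB/10 mM potassium phosphate pH 7 and spun 20,000×g, 30 min, 4 °C. Supernatant reacted with 0.1 mM H2O2 and 1.6 mM tetramethylbenzidine, A650 read. Unit = 1 µmol H2O2 degraded/min at 37 °C; per g wet tissue.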

Data set [9] has as its system Mus musculus. The experiment in a line: Antifibrotic activity against BLM-induced lung injury C57BL/6 mouse model assessed as reduction in lung wet/dry ratio by measuring liquid accumulation at 80 mg/kg, po qd pretreated with compound for 1 hr followed by BLM treatment and measured on day 21. The following applies: time 21.0 day. Type of data set: functional, organism-based. The gist of the method:
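At day 21 after BLM aspiration (compound given orally daily from 1 h pre-BLM), lungs harvested free of extraneous tissue and weighed wet. Dried 72 h at 100°C and reweighed. Water content = wet minus dry weight.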

Data set [10] has as its system Mus musculus. The experiment in a line: Inhibition of Pseudomonas aeruginosa-induced apoptosis in C57BL/6 mouse at 80 mg/kg, os qd pretreated with compound for 1 hr followed by Pseudomonas aeruginosa instillation and measured after 7 days by TUNEL assay. The class given is functional, organism-based. The settings on record: time 7.0 day, tested as the 2H-labelled form. The gist of the method: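 Lung sections from the day-7 Pseudomonas model (oral 80 mg/kg daily) treated with 15 µg/ml proteinase K for 15 min at RT, then 3% H2O2 for 5 min. TdT with biotinylated dUTP applied, 37 °C 90 min. HRP-conjugated antibody 30 min, then DAB. TUNEL-positive cells quantified.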

Data set [11] concerns Mus musculus. As to the kind of experiment: Antifibrotic activity against Pseudomonas aeruginosa-induced pulmonary fibrosis C57BL/6 mouse model assessed as effect on poly(ADP-ribose) polymerase level at 80 mg/kg, os qd […] and measured after 7 days by immunohistochemistry analysis. Type of data set: functional, organism-based. The following applies: time 7.0 day, tested as the 2H-labelled form. The procedure, abridged:
as §1

For data set [12], the system named is Mus musculus. The experiment in a line: Antifibrotic activity against BLM-induced lung injury C57BL/6 mouse model assessed as reduction in collagen thickness at 80 mg/kg, po qd pretreated with compound for 1 hr followed by BLM treatment and measured on day 21 by picrosirius red staining method. Type of data set: functional, organism-based. The following applies: time 21.0 day. The procedure, abridged: as §2

Data set [13] relates to Mus musculus. As to the kind of experiment: Antifibrotic activity against BLM-induced lung injury C57BL/6 mouse model assessed as reduction in collagen thickness at 80 mg/kg, po qd pretreated with compound for 1 hr followed by BLM treatment and measured on day 21 by Masson trichrome staining based analysis. Type of data set: functional, organism-based. The following applies: time 21.0 day. The procedure, abridged: as §2

Data set [14] concerns Mus musculus. The experiment in a line: Antifibrotic activity against BLM-induced lung injury C57BL/6 mouse model assessed as decrease in MPO level at 80 mg/kg, po qd pretreated with compound for 1 hr followed by BLM treatment and measured on day 21 by colorimetric assay. Type of data set: functional, organism-based. The following applies: time 21.0 day. The gist of the method:
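BLM 0.02U/50µl given by pharyngeal aspiration under isoflurane. Compound in 0.9% NaCl, or saline vehicle, by gavage 1 h before BLM, then daily. Mice killed day 21. Lung MPO measured with a colorimetric kit per the manufacturer. Unit = enzyme degrading 1 μM peroxide/min at 37°C, expressed as U/mg wet tissue.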

A short description of data set [15]: Drug metabolism in mouse plasma assessed as 7-((1,3-dioxol-2-yl)methyl)-1,3-dimethyl-1H-purine-2,6(3H,7H)-dione formation measured upto 6 hrs. Type of data set: ADME, cell-free.
A short description of data set [16]: Drug metabolism in mouse plasma assessed as Theophylline formation measured upto 4 hrs. The class given is ADME, cell-free. The procedure, abridged:
(§3)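 Plasma from mice dosed 20 mg/Kg i.v. or 80 mg/Kg by oral gavage, sampled sublingually under isoflurane pre-dose to 24 h (n=3), K3EDTA. Caffeine internal standard, trichloroacetic acid precipitation. Kinetex C18 UHPLC-MS, positive full-scan/PRM. Metabolites quantified against calibration curves.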

A short description of data set [17]: Drug metabolism in mouse plasma assessed as Etophylline formation measured upto 4 hrs. The class given is ADME, cell-free. The gist of the method: as §3
Data set [18] in a line: Drug metabolism in mouse plasma assessed as 7-theophylline acetic acid formation by measuring fold increase measured at 30 mins. The settings on record: 0.5 h. The class given is ADME, cell-free. The procedure, abridged:
as §3

Data set [19] can be described thus: Drug metabolism in mouse plasma assessed as dm-doxophylline formation measured upto 4 hrs. Type of data set: ADME, cell-free. The procedure, abridged: as §3

The source made the active and inactive calls. The calls are words filed in the database; no cut-off is given here.

As to `Cn1c(=O)c2c(ncn2CC2OCCO2)n(C)c1=O`, the result in the data set on Mus musculus [1], in the data set with Mus musculus [2], in the data set with Mus musculus [3], with Mus musculus [3] (tested as the 2H-labelled form), in the data set with Mus musculus [4] and in the data set with Mus musculus [4] (tested as the 2H-labelled form) was Active. The result in the data set with Mus musculus [5], in the data set with Mus musculus [5] (tested as the 2H-labelled form), in the data set on Mus musculus [6], in the data set on Mus musculus [6] (tested as the 2H-labelled form), with Mus musculus [7] and in the data set on Mus musculus [7] (tested as the 2H-labelled form) was Active. For the same compound, the result with Mus musculus [8], in the data set with Mus musculus [9], in the data set with Mus musculus [9] (tested as the 2H-labelled form), in the data set with Mus musculus [11], in the data set on Mus musculus [12] and with Mus musculus [12] (tested as the 2H-labelled form) was Active. For the same compound, the outcome with Mus musculus [13], in the data set on Mus musculus [13] (tested as the 2H-labelled form), with Mus musculus [14] and in the data set with Mus musculus [14] (tested as the 2H-labelled form) was Active. Moreover, in the data set on Mus musculus [10], the inhibition result was “Active”.
Take `[2H]C1([2H])OC(Cn2cnc3c2c(=O)n(C)c(=O)n3C)OC1([2H])[2H]`: the Drug metabolism result in [15] is reported as “Metabolite_Notdetected”; in [16] it was “Metabolite_Detected”; in data set [17], “Metabolite_Notdetected”; in data set [19], “Metabolite_Detected”. Also, the “fold change (FC)” value in data set [18] is 3.
